The list is not random: actives were taken first. Their share in the collection is about 2.5%.
TbMetRS inhib = T. brucei MetRS inhibitors, primary screen, biochemical, luminescence | methionyl-tRNA synthetase (Trypanosoma brucei brucei) | purified T. brucei MetRS, ATP depletion, Kinase-Glo luminescence | inhibition, % at 11.9 µM | 360,000 compounds, 0.4% hits;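 active = inhibition above a per-plate cutoff of the control wells' mean inhibition plus 3 SD, cut at about 5.5% in these data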
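Assay system: T. brucei methionyl-tRNA synthetase, purified | Medium: HEPES buffer with MgCl2, KCl, DTT, spermine, BSA, pyrophosphatase | Compound: 11.9 µM single point | Incubation: 15 min enzyme-compound preincubation, 2 h reaction, 10 min detection, 25 °C | Measured by: Kinase-Glo luciferase luminescence reporting remaining unconsumed ATP | Measure: % inhibition normalized to control-well medians | Replication: Singlicate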
NALP1 inh = NALP1 inflammasome inhibitors in reconstituted yeast, colorimetric, S. cerevisiae, triplicate retest; AID 2071, 2009; 280,000 compounds, 0.61% hits; S. cerevisiae NALP1/ASC/caspase-1 growth, X-gal OD620, 72 h; inhibition, % at 10 µM; in the data active = inhibition mostly above about 24%, no sharp cut-off; inactive = mostly below about 32%
MC4R ag barr = MC4R agonists recruiting beta-arrestin, primary screen, cell-based, luminescence, agonist arm of biased-ligand search | 360,000 compounds, 0.98% hits | U2OS MC4R beta-arrestin complementation; percent of melanotan II response, DMSO zero | activation, % at 8.9 µM | AID 540308, 2011;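 active = activation above a per-plate cutoff, the mean activation of sample wells on that plate plus 3 SD, cut at about 8% in these data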
Target sequence (P32245 whole entry, looked up): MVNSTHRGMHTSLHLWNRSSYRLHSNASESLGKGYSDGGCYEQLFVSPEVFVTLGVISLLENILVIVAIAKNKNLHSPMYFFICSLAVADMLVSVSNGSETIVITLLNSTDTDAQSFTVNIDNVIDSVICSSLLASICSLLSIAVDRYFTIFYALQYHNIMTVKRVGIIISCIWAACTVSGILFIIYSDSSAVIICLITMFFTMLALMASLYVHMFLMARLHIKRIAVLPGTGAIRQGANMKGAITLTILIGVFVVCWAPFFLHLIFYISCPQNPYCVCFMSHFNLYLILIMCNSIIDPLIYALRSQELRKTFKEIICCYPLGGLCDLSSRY
NALP3 yeast inh = NALP3 inflammasome inhibitors in reconstituted yeast, primary screen, luminescence, uHTS. inhibition, % at 10 µM. 330,000 compounds, 0.39% hits. Yeast reconstituted NLRP3/ASC/caspase-1, beta-gal luminescence, 24 h;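 active = inhibition of 50% or more; inactive = inhibition below 50%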
A1 inh = caspase 3/7 activation in MEF A1-2A-BIM cells, primary screen, A1 inhibitor project, cell-based, luminescence, HTS. Caspase-Glo 3/7 luminescence, 3 h; percent of clofoctol response, vehicle zero. caspase activation, % (concentration not given with the values). 330,000 compounds, 0.066% hits. AID 2462, 2010;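 active = over half of replicate activation scores above 10%, or exactly half above 10 with the replicate mean above 10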
MC4R antagonist = MC4R antagonists of cAMP signaling, primary screen, cell-based, TR-FRET, antagonist arm of biased-ligand search; 360,000 compounds, 0.48% hits; Melanocortin receptor 4 (Homo sapiens), P32245; inhibition, % at 6.5 µM; MC4R-expressing cells, MTII-stimulated cAMP, LANCE TR-FRET; AID 540295, 2011;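 active = inhibition above its plate's cutoff, the mean of tested wells on that plate plus 3 SD, cut at about 29% in these data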
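Assay system: U2OS-MC4R stable cell line; Also added: Melanotan II; Technique: Eu-cAMP/anti-cAMP TR-FRET, emission 671 nm; Times: 30-min compound, 1-h challenge, 1-h detection, room temperature.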
A number is an active result; n = inactive; u = inconclusive; x = no result given.

SMILES	TbMetRS inhib	NALP1 inh	MC4R ag barr	NALP3 yeast inh	A1 inh	MC4R antagonist
Cc1ccc(NC(=S)NCCSc2ccc(Cl)cc2)cc1	n	n	n	n	n	n
Cc1ccccc1NC(=O)c1c(F)c(F)c(F)c(F)c1F	n	n	n	n	n	n
Clc1ccc2c(N/N=C/c3ccc(Br)cc3)ccnc2c1	n	54	n	x	n	n
CC(=O)Nc1ccc(NC(=O)C(C)OC(=O)/C=C/c2cn(-c3ccccc3)nc2-c2cccnc2)cc1 (centres undefined)	n	n	n	n	15.7	n
Cc1nnc(SCC(=O)N(CC(C)C)c2c(N)n(Cc3ccccc3)c(=O)[nH]c2=O)n1N	n	x	n	n	n	n
COC(=O)c1c(N2C(=O)CC(Sc3ccccc3C(=O)O)C2=O)sc(C)c1C (centres undefined)	n	21.5	n	n	n	n
O=[N+]([O-])c1ccc(O)c2cccnc12	n	n	n	n	n	n
CC(=O)c1cccc(NC(=O)CSC(=O)c2ccccc2)c1	n	n	n	n	n	n
CCOC(=O)CCC(=O)O[C@H]1[C@H](O[C@@H]2[C@@H](C)[C@H](O[C@H]3C[C@@](C)(OC)[C@@H](O)[C@H](C)O3)[C@@H](C)C(=O)O[C@H](CC)[C@@](C)(O)[C@H](O)[C@@H](C)C(=O)[C@H](C)C[C@@]2(C)O)O[C@H](C)C[C@@H]1N(C)C	n	92	n	x	n	n
COc1ccccc1NC(=O)C1CCN(c2ncccn2)CC1	n	25	n	n	n	n
Cc1ccc(S(=O)(=O)NNC(=O)c2cc3cc4ccccc4nc3s2)cc1	8.3	n	n	n	n	n
COc1ccc(C2=NN(C(=O)COC(=O)c3ccc(NC(=O)CC#N)cc3)C(c3ccco3)C2)cc1 (centres undefined)	n	x	n	n	n	n
CCN(CC(=O)NC1CCS(=O)(=O)C1)S(=O)(=O)c1cc(C)ccc1C (centres undefined)	n	x	n	n	n	n
COC(=O)c1sccc1NC(=O)Nc1ccc(C)c(C)c1	n	n	n	n	n	n
CCCS(=O)(=O)NC(=O)C1(C)CCCN(C(=O)c2nc3ccccc3s2)C1 (centres undefined)	n	x	n	x	x	n
CCOC(=O)N1C(=O)NC(=O)C1c1ccc(Cl)cc1 (centres undefined)	n	x	n	x	x	n
CCC[C@@H](CN1CCC[C@H]1CN1C(N)=NC[C@@H]1Cc1ccccc1)N1C[C@@H]([C@H](C)CC)N(CCCC2CCCC2)C1=N	n	x	n	n	n	39.2
COc1ccc([C@H]2N[C@]3(CCCN(Cc4cccn4C)C3=O)[C@H]3C(=O)N(Cc4ccccc4)C(=O)[C@@H]23)cc1	n	x	n	x	x	n
COc1ccc(C2NCCc3c2[nH]c2ccccc32)cc1CSc1nc2ccccc2s1 (centres undefined)	n	57.3	n	x	n	n
CCOC(=O)c1[nH]c2ccc(F)cc2c1NC(=O)C(C)N1CCc2cc(OC)c(OC)cc2C1 (centres undefined)	n	31.0	n	n	n	n
Clc1ccccc1CN1CCN(CCCc2ccccc2)CC1	n	22	n	x	x	n
Cc1ncnc(N)c1CCCNc1ccccc1	n	x	n	x	x	n
COc1ccc(NC(=O)c2ccc(S(=O)(=O)N3CC(C)OC(C)C3)cc2)cc1 (centres undefined)	n	x	n	n	n	n
CCCOc1ccc(C(=O)NNC(=S)NC(=O)c2ccccc2)cc1	n	n	n	n	n	n
Cc1ccc(SC/C(O)=C(\C#N)c2nc3ccccc3n2C)cc1	n	n	8.3	n	n	n
SMILES	TbMetRS inhib	NALP1 inh	MC4R ag barr	NALP3 yeast inh	A1 inh	MC4R antagonist
Cc1ccc(NC(=S)N(CCN(C)C)Cc2cc3cc(C)ccc3[nH]c2=O)cc1	n	17.9	n	n	n	n
C=Cc1ccc(Cn2nc(-c3ccc(C)cc3)ccc2=O)cc1	n	n	n	n	n	n
COCCCNS(=O)(=O)c1ccc(S(=O)(=O)N2CCCC2)cc1	n	38	n	n	n	n
Cc1cc(OCc2nnc(SC(C)C(=O)O)n2-c2ccccc2)ccc1Cl (centres undefined)	n	n	n	n	n	n
N/C(Cc1ccc(Cl)cc1)=N\OC(=O)C1CCCCC1	n	47	n	n	n	n
Cc1ccccc1/C=N/Nc1ccnc2cc(Cl)ccc12	n	51	8.5	x	n	n
O=C(CCc1nc2ccccc2c(=O)[nH]1)OCc1ccccc1F	n	n	n	n	n	n
Clc1ccc(CSc2nnc(-c3c[nH]c4ccccc34)o2)cc1	n	n	8.6	n	n	n
Cc1ccc(NC(=O)CCCN2C(=O)c3cccc4cccc(c34)C2=O)cc1	n	x	n	n	n	n
COC(=O)c1ccc(NC(=O)CN(C)S(=O)(=O)c2ccc(OC)c(C)c2)cc1	n	n	8.3	n	n	n
c1ccc(-c2csc(-c3ccncc3)n2)cc1	n	n	n	n	n	n
COc1ccccc1N(C(=O)CCl)c1cn(C(C)=O)c2ccccc12	n	n	8.6	n	n	n
O=C(NCc1ccccc1)c1onc(CS(=O)(=O)c2ccccn2)c1C(=O)NCc1ccccc1	n	x	n	n	n	n
Cc1c(Cl)cccc1NC(=O)CNC(=O)c1cn(-c2ccccc2)nc1-c1cccnc1	31	x	n	n	n	n
CC(OC(=O)C1=COCCO1)C(=O)Nc1ccc(Oc2ccccc2)cc1 (centres undefined)	n	36	n	n	n	n
Cc1nc2nc(SCC(=O)C(C)(C)C)[nH]c2cc1Br	n	n	n	n	n	n
O=C1Cc2ccccc2C(=O)N1	22	x	x	x	x	x
Cc1c(C(=O)Nc2ccccc2F)cnn1-c1ccccc1	n	n	n	n	n	n
CCN(CC)S(=O)(=O)c1cccc(NC(=O)Nc2cccc(C(F)(F)F)c2)c1	n	36.7	n	n	n	n
O=C(NCCN1CCN(c2ccccc2)CC1)c1ccc2c(c1)[nH]c(=S)n1c3ccccc3nc21	n	n	8.9	n	u	n
CCCCN(C(=O)c1ccc(S(=O)(=O)N2CCCC2)cc1)C1CCS(=O)(=O)C1 (centres undefined)	n	x	n	n	n	n
CC(C(=O)NCc1ccccc1)N1C(=O)c2ccccc2C1=O (centres undefined)	n	n	n	n	n	n
Nc1ccccc1S(=O)(=O)NCCCCc1ccccc1	n	n	n	n	n	n
Cc1cccc(CN2CCN(CCCc3ccccc3)CC2)c1	x	31	x	n	n	x
Cc1ccc(C)c(NC(=O)CCN2CC(C)CC(C)C2)c1 (centres undefined)	n	38	n	n	n	n

High-throughput results as filed in PubChem.
